Measured values gathered from unrelated publications.
Organism: Nakaseomyces glabratus
Effect on: microbial growth

Structure (SMILES) | method | strain | time | notes | MIC
CCCCCOc1c(OC)cc(NC(C)CCCNC(=O)C(N)C(C)CC)c2nc(C(C)(C)C)ccc12 (centres unmarked) | broth dilution | ATCC90030 | – | – | > 20 µg/mL
COc1cc(-c2ccc(C(C)(C)C)cc2)cc(C(C)C#Cc2c(C)nc(N)nc2N)c1 (centres unmarked) | resazurin | – | – | – | 207 µg/mL
C[C@@H]1[C@H](O)[C@@H](C)/C=C/C=C/C=C/C=C/C=C/C=C/C=C/[C@H](O[C@@H]2O[C@H](C)[C@@H](O)[C@H](N)[C@@H]2O)C[C@@H]2O[C@](O)(C[C@@H](O)C[C@@H](O)[C@H](O)CC[C@@H](O)C[C@@H](O)CC(=O)O[C@H]1C)C[C@H](O)[C@H]2C(=O)O | broth dilution | ATCC90030 | – | – | 0.63 µg/mL
C[C@@H]1[C@H](O)[C@@H](C)/C=C/C=C/C=C/C=C/C=C/C=C/C=C/[C@H](O[C@@H]2O[C@H](C)[C@@H](O)[C@H](N)[C@@H]2O)C[C@@H]2O[C@](O)(C[C@@H](O)C[C@@H](O)[C@H](O)CC[C@@H](O)C[C@@H](O)CC(=O)O[C@H]1C)C[C@H](O)[C@H]2C(=O)O | – | ATCC90030 | – | – | 0.68 µM
C[C@@H]1[C@H](O)[C@@H](C)/C=C/C=C/C=C/C=C/C=C/C=C/C=C/[C@H](O[C@@H]2O[C@H](C)[C@@H](O)[C@H](N)[C@@H]2O)C[C@@H]2O[C@](O)(C[C@@H](O)C[C@@H](O)[C@H](O)CC[C@@H](O)C[C@@H](O)CC(=O)O[C@H]1C)C[C@H](O)[C@H]2C(=O)O | broth dilution | – | – | – | 1.25 µg/mL
OC(Cn1cncn1)(Cn1cncn1)c1ccc(F)cc1F | – | – | – | clinical isolate | 4 µg/mL
OC(CNCCN1CCOCC1)(Cn1cncn1)c1ccc(F)cc1F (centres unmarked) | broth dilution | ATCC2001 | 48 h | – | 31.3 µg/mL
CCC(C#Cc1c(C)nc(N)nc1N)c1cc(OC)c(OC)c(OC)c1 (centres unmarked) | resazurin | – | – | – | 89 µg/mL
CCCCCCCCCCCCCCN1CCNCC1 | broth dilution | ATCC2001 | 48 h | – | 0.975 µg/mL
OC(Cn1cncn1)(Cn1cncn1)c1ccc(F)cc1F | broth dilution | MY1381 | – | – | 8 µg/mL
COc1cc(NC(C)CCCN)c2nc(C(C)(C)C)ccc2c1Oc1ccc(Cl)c(Cl)c1 (centres unmarked) | broth dilution | ATCC90030 | – | – | 20 µg/mL
Fc1ccc(C2(Cn3cncn3)CO2)c(F)c1 (centres unmarked) | broth dilution | ATCC2001 | 48 h | – | > 31.3 µg/mL
CCCCCCCCOc1c(OC)cc(NC(C)CCCNC(=O)C2CCCN2)c2nc(C(C)(C)C)ccc12 (centres unmarked) | broth dilution | ATCC90030 | – | – | 20 µg/mL
CCCCCCCCCCN1CCNCC1 | broth dilution | ATCC2001 | 48 h | – | 7.8 µg/mL
